PMC8103808 (Journal of medicinal chemistry, 2020)

Molecular target: T1, PDIA1 (Homo sapiens, UniProt P07237)
Test: Glutathione competition in PDI reductase assay
Assay type: biochemical
Conditions: 5 mM GSH

T1 sequence (P07237 18-508): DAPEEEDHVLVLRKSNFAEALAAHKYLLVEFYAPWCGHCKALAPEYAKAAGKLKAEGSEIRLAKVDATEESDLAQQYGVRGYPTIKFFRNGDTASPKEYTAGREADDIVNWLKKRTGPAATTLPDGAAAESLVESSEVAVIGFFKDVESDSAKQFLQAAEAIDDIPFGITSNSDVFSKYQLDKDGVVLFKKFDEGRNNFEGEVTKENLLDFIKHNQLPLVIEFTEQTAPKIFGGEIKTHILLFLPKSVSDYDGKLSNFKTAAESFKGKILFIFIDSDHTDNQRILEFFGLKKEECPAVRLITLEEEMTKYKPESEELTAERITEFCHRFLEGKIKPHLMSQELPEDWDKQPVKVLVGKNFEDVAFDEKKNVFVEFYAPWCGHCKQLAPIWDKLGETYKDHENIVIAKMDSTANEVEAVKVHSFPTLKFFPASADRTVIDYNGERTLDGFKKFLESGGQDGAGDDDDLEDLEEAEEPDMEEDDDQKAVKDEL

Row | SMILES | PDI inhibition in the presence of competing glutathione
1 | N#Cc1cccc(/C=C/C(=O)c2ccc(O)cc2)c1 [BAP2, reference compound] | remained active

System: U−87 MG cells
Test: MTT growth inhibition assay in U-87 MG cells
Assay type: cell-based
Conditions: Homo sapiens, read-out: MTT (% inhibition at 30 μM)
In short: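 Cells were grown at 37 °C, 5% CO₂ in 10% FBS medium: DMEM for U-87 MG, RPMI-1640 for A-172. Duplicate wells of 3000–5000 cells were attached overnight, then exposed to 30 μM test compound for 72 h. MTT (3 mg/mL) was added for 4 h at 37 °C and formazan dissolved in DMSO before reading A570. Inhibition (%) = [1−(At−Ab)/(Ac−Ab)]×100.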

Row | SMILES | inhibition at 30 µM [%]
2 | Oc1c(C(c2ccc(F)cc2)N2CCCCC2)ccc2cncnc12 (centres unmarked) [5c, 7-((4-Fluorophenyl)(piperidin-1-yl)methyl)quinazolin-8-ol] | 32
3 | Oc1c(C(c2ccc(F)cc2)N2CCCCC2)ccc2nccnc12 (centres unmarked) [5e, 6-((4-Fluorophenyl)(piperidin-1-yl)methyl)quinoxalin-5-ol] | 0
4 | Oc1c(C(c2ccc(F)cc2)N2CCCCC2)ccc2scnc12 (centres unmarked) [5f, 5-((4-Fluorophenyl)(piperidin-1-yl)methyl)benzo[d]thiazol-4-ol] | 0
5 | Oc1c(C(c2ccc(F)cc2)N2CCCCC2)ccc2ccoc12 (centres unmarked) [5g, 6-((4-Fluorophenyl)(piperidin-1-yl)methyl)benzofuran-7-ol] | 0
6 | Oc1c(C(c2ccc(F)cc2)N2CCCCC2)ccc2c1OCCO2 (centres unmarked) [5h, 6-((4-Fluorophenyl)(piperidin-1-yl)methyl)-2,3-dihydrobenzo[b][1,4]dioxin-5-ol] | 0
7 | Oc1c(C(c2ccc(F)cc2)N2CCCCC2)ccc2c1OCO2 (centres unmarked) [5i, 5-((4-Fluorophenyl)(piperidin-1-yl)methyl)benzo[d][1,3]dioxol-4-ol] | 0
8 | Oc1c(C(c2ccc(F)cc2)N2CCCCC2)ccc2cnccc12 (centres unmarked) [5j, 6-((4-Fluorophenyl)(piperidin-1-yl)methyl)isoquinolin-5-ol] | 0
9 | CN(C)c1cccc(C(c2ccc(F)cc2)N2CCCCC2)c1O (centres unmarked) [5l, 2-(Dimethylamino)-6-((4-fluorophenyl)(piperidin-1-yl)methyl)phenol] | 0
10 | CC(=O)c1cc2ccc(C(c3ccc(F)cc3)N3CCCCC3)c(O)c2o1 (centres unmarked) [5m, 1-(6-((4-Fluorophenyl)(piperidin-1-yl)methyl)-7-hydroxybenzofuran-2-yl)ethanone] | 0
11 | Oc1cc(F)ccc1C(c1ccc2ccoc2c1O)N1CCCCC1 (centres unmarked) [5n, 6-((4-Fluoro-2-hydroxyphenyl)(piperidin-1-yl)methyl)benzofuran-7-ol] | 0
12 | Oc1c(C(c2ccc3c(c2)CCC3)N2CCCCC2)ccc2ccoc12 (centres unmarked) [5o, 6-((2,3-Dihydro-1H-inden-5-yl)(piperidin-1-yl)methyl)benzofuran-7-ol] | 5
13 | Oc1c(C(c2ccc3c(c2)OC(F)(F)O3)N2CCCCC2)ccc2ccoc12 (centres unmarked) [5q, 6-((2,2-Difluorobenzo[d][1,3]dioxol-5-yl)(piperidin-1-yl)methyl)benzofuran-7-ol] | 9
14 | Oc1c(C(c2ccc(C(F)(F)F)cc2)N2CCCCC2)ccc2ccoc12 (centres unmarked) [5r, 6-(Piperidin-1-yl(4-(trifluoromethyl)phenyl)methyl)benzofuran-7-ol] | 5
15 | Oc1cc2c(cc1C(c1ccc(F)cc1)N1CCCCC1)OCCO2 (centres unmarked) [6c, 7-((4-Fluorophenyl)(piperidin-1-yl)methyl)-2,3-dihydrobenzo[b][1,4]dioxin-6-ol] | 1
16 | Oc1cc2c(cc1C(c1ccc(F)cc1)N1CCCCC1)NCC2 (centres unmarked) [6d, 6-((4-Fluorophenyl)(piperidin-1-yl)methyl)indolin-5-ol] | 0
17 | COc1cccc(C(c2cc3c(cc2O)OC(F)(F)O3)N2CCOCC2)c1OC (centres unmarked) [6e, 6-((2,3-Dimethoxyphenyl)(morpholino)methyl)-2,2-difluorobenzo[d][1,3]dioxol-5-ol] | 40
18 | Oc1cc2c(cc1C(c1ccc(F)cc1)N1CCCCC1)CCCC2 (centres unmarked) [6g, 3-((4-Fluorophenyl)(piperidin-1-yl)methyl)-5,6,7,8-tetrahydronaphthalen-2-ol] | 0
19 | Oc1ccc2ncccc2c1C(c1ccc(F)cc1)N1CCCCC1 (centres unmarked) [7a, 5-((4-Fluorophenyl)(piperidin-1-yl)methyl)quinolin-6-ol] | 10
20 | Oc1ccc2scnc2c1C(c1ccc(F)cc1)N1CCCCC1 (centres unmarked) [7b, 4-((4-Fluorophenyl)(piperidin-1-yl)methyl)benzo[d]thiazol-5-ol] | 1
21 | Oc1ccc2nccnc2c1C(c1ccc(F)cc1)N1CCCCC1 (centres unmarked) [7c, 5-((4-Fluorophenyl)(piperidin-1-yl)methyl)quinoxalin-6-ol] | 0
22 | Oc1ccc2ccncc2c1C(c1ccc(F)cc1)N1CCCCC1 (centres unmarked) [7d, 8-((4-Fluorophenyl)(piperidin-1-yl)methyl)isoquinolin-7-ol] | 0
23 | Oc1ccc2cnccc2c1C(c1ccc(F)cc1)N1CCCCC1 (centres unmarked) [7e, 5-((4-Fluorophenyl)(piperidin-1-yl)methyl)isoquinolin-6-ol] | 0
24 | Oc1ccc2[nH]ccc2c1C(c1ccc(F)cc1)N1CCCCC1 (centres unmarked) [7f, 4-((4-Fluorophenyl)(piperidin-1-yl)methyl)-1H-indol-5-ol] | 0
25 | Oc1ccc2[nH]ncc2c1C(c1ccc(F)cc1)N1CCCCC1 (centres unmarked) [7g, 4-((4-Fluorophenyl)(piperidin-1-yl)methyl)-1H-indazol-5-ol] | 87
26 | Oc1ccc2[nH]ncc2c1C(c1ccc(C(F)(F)F)cc1)N1CCCCC1 (centres unmarked) [7h, 4-(Piperidin-1-yl(4-(trifluoromethyl)phenyl)methyl)-1H-indazol-5-ol] | 0
27 | O=[N+]([O-])c1ccc(C(c2c(O)ccc3[nH]ncc23)N2CCCCC2)cc1 (centres unmarked) [7i, 4-((4-Nitrophenyl)(piperidin-1-yl)methyl)-1H-indazol-5-ol] | 0
28 | Oc1ccc2[nH]ncc2c1C(c1ccc(-c2nccs2)cc1)N1CCCCC1 (centres unmarked) [7j, 4-(Piperidin-1-yl(4-(thiazol-2-yl)phenyl)methyl)-1H-indazol-5-ol] | 0
29 | Oc1ccc2[nH]ncc2c1C(c1ccc(-n2cccc2)cc1)N1CCCCC1 (centres unmarked) [7k, 4-((4-(1H-Pyrrol-1-yl)phenyl)(piperidin-1-yl)methyl)-1H-indazol-5-ol] | 0
30 | Oc1ccc2[nH]ncc2c1C(c1ccc(-c2cncnc2)cc1)N1CCCCC1 (centres unmarked) [7l, 4-(Piperidin-1-yl(4-(pyrimidin-5-yl)phenyl)methyl)-1H-indazol-5-ol] | 0

Molecular target: T1, PDIA1
Test: PDI reductase assay
Assay type: biochemical
Conditions: not given

Row | SMILES | PDI inhibition in the PDI reductase assay (in words)
31 | COc1cccc(C(c2ccc3cccnc3c2O)N2CCOCC2)c1OC (centres unmarked) [5a, 7-((2,3-Dimethoxyphenyl)(morpholino)methyl)quinolin-8-ol] | submicromolar IC50 values
32 | Oc1c(C(c2ccc(F)cc2)N2CCCCC2)ccc2cccnc12 (centres unmarked) [5b, 7-((4-Fluorophenyl)(piperidin-1-yl)methyl)quinolin-8-ol] | submicromolar IC50 values
33 | Oc1c(C(c2ccc(F)cc2)N2CCCCC2)ccc2c1CCC2 (centres unmarked) [5k, 5-((4-Fluorophenyl)(piperidin-1-yl)methyl)-2,3-dihydro-1H-inden-4-ol] | complete loss of the potency
34 | CN(C)c1cccc(C(c2ccc(F)cc2)N2CCCCC2)c1O (centres unmarked) [5l, 2-(Dimethylamino)-6-((4-fluorophenyl)(piperidin-1-yl)methyl)phenol] | lost activity
35 | Oc1cc2c(cc1C(c1ccc(F)cc1)N1CCCCC1)NCC2 (centres unmarked) [6d, 6-((4-Fluorophenyl)(piperidin-1-yl)methyl)indolin-5-ol] | moderate loss of activity
36 | Oc1cc2c(cc1C(c1ccc(F)cc1)N1CCCCC1)CCCC2 (centres unmarked) [6g, 3-((4-Fluorophenyl)(piperidin-1-yl)methyl)-5,6,7,8-tetrahydronaphthalen-2-ol] | completely lost activity
37 | COc1c(C(c2ccc(F)cc2)N2CCCCC2)ccc2ccoc12 (centres unmarked) [compound 8, 1-((4-Fluorophenyl)(7-methoxybenzofuran-6-yl)methyl)piperidine] | lost activity
38 | Oc1cc2c(cc1C(c1ccccc1)C1CCCCC1)OCO2 (centres unmarked) [compound 13, 6-(Cyclohexyl(phenyl)methyl)benzo[d][1,3]dioxol-5-ol] | abolished its PDI inhibition
